Laboratory results: ChEMBL document CHEMBL4680154, “The optimization of xanthine derivatives leading to HBK001 hydrochloride as a potent dual ligand targeting DPP-IV and GPR119” (Eur J Med Chem, 2020)
pEC50: −log10 of the molar value. Values after ≈ are worked out from the molar mass of the structure shown. Blank lines part the entries; values can stand above or below the compound they belong to.

How the values were obtained:
[1] = biological target: T1, Glucose-dependent insulinotropic receptor (Homo sapiens) (UniProt Q8TDV5); assay: Agonist activity at CREB-LBD and Gal4-DBD fused recombinant human GPR119 expressed in HEK293 cells at 1 uM by firefly luciferase assay relative to AR231453; type: functional, cell-based
T1 sequence (whole entry): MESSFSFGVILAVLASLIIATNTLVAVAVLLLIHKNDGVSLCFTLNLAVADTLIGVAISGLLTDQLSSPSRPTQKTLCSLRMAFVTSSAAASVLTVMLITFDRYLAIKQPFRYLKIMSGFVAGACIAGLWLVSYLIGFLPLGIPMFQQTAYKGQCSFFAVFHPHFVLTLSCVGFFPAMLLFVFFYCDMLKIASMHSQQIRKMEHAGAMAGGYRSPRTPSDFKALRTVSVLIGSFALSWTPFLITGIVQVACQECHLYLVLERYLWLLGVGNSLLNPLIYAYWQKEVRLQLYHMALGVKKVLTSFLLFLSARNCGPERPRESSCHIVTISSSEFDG
In short: (§1)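 HEK293 cells transiently transfected with human GPR119, a Gal4-DBD/CREB-LBD fusion and a Gal4 UAS-driven luciferase reporter, then treated with compound (DMSO vehicle). Firefly luciferase luminescence read. Activation fold = compound/vehicle, expressed as percent of the AR231453 activation fold. EC50 obtained by curve fitting.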

[2] = biological target: T2, Glucose-dependent insulinotropic receptor (Homo sapiens, UniProt Q8TDV5); assay: Agonist activity at CREB-LBD and Gal4-DBD fused recombinant human GPR119 expressed in HEK293 cells by firefly luciferase assay; type: functional, cell-based; in short: as §1
T2 sequence (Q8TDV5 whole entry): T1 sequence (whole entry)

DPP8/9 = DPP8/9 (Homo sapiens, UniProt Q6V1X1+Q86TI2); assay: Inhibition of recombinant human DPP8/9 expressed in Rosetta cells at 10 uM using Gly-Pro-p-nitroanilide as substrate incubated for 1 hr relative to control; settings: probe Gly-Pro-p-nitroanilide
[3] = Metabolic stability in ICR/CD-1 mouse hepatocytes assessed as parent compound remaining incubated for 30 mins by LC-MS/MS analysis; type: ADME, cell-based, Hepatocyte; settings: read-out: Stabilty
In short: (§2)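 Hepatocytes from male ICR/CD-1 mice, male Sprague-Dawley rats, or mixed human donors. Parent compound measured after 30 min incubation and normalised to the time-zero concentration.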

[4] = Metabolic stability in Sprague-Dawley rat hepatocytes assessed as parent compound remaining incubated for 30 mins by LC-MS/MS analysis; type: ADME, cell-based, Hepatocyte; settings: read-out: Stabilty; in short: as §2
[5] = Metabolic stability in human hepatocytes assessed as parent compound remaining incubated for 30 mins by LC-MS/MS analysis; type: ADME, cell-based, Hepatocyte; settings: read-out: Stabilty; in short: as §2
Vero = assay: Cytotoxicity against African green monkey Vero cells incubated for 48 hrs by MTT assay; settings: Chlorocebus sabaeus
[6] = Elimination half life in ICR mouse plasma at 20 mg/kg, po measured up to 24 hrs; type: ADME, organism-based; settings: read-out: beta t1/2 (converted)
In short: (§3)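 Male ICR mice (26–27 g), three per route. Oral dose given as a 2 mg/mL suspension in 0.5% carboxymethyl cellulose; intravenous dose as 0.4 mg/mL in 30% SBECD with 1 mol/L HCl. Blood taken at 5, 15, 30 min and 1, 2, 4, 7, 24 h; plasma stored at -80 °C. Non-compartmental analysis; F = (AUCpo×dose iv)/(AUCiv×dose po).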

[7] = Elimination half life in ICR mouse plasma at 2 mg/kg, iv measured up to 24 hrs; type: ADME, organism-based; settings: read-out: beta t1/2 (converted); in short: as §3
[8] = Elimination half-life in Sprague-Dawley rat plasma at 30 mg/kg, po measured up to 24 hrs; type: ADME, organism-based; settings: read-out: beta t1/2 (converted)
In short: (§4)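 Male SD rats (180–200 g), three per route, dosed as free base content. Oral formulation in 0.5% carboxymethyl cellulose; intravenous formulation in normal saline. Sampling at 5, 15, 30 min and 1, 1.5, 2, 4, 6, 8, 12, 24 h; plasma kept at -80 °C. Non-compartmental parameters; F = (AUCpo×dose iv)/(AUCiv×dose po).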

[9] = Tmax in ICR mouse plasma at 20 mg/kg, po measured up to 24 hrs; type: ADME, organism-based; in short: as §3
[10] = Tmax in Sprague-Dawley rat plasma at 30 mg/kg, po measured up to 24 hrs; type: ADME, organism-based; in short: as §4
[11] = Cmax in ICR mouse plasma at 20 mg/kg, po measured up to 24 hrs; type: ADME, organism-based; parameters: route oral, dose 20 mg/kg, time <=24; in short: as §3
[12] = Cmax in ICR mouse plasma at 2 mg/kg, iv measured up to 24 hrs; type: ADME, organism-based; parameters: route intravenous, dose 2 mg/kg, time <=24; in short: as §3
[13] = Cmax in Sprague-Dawley rat plasma at 30 mg/kg, po measured up to 24 hrs; type: ADME, organism-based; parameters: route oral, dose 30 mg/kg, time <=24; in short: as §4
[14] = AUC(0 to t) in ICR mouse plasma at 20 mg/kg, po measured up to 24 hrs; type: ADME, organism-based; parameters: route oral, dose 20 mg/kg, time <=24; in short: as §3
[15] = AUC(0 to t) in ICR mouse plasma at 2 mg/kg, iv measured up to 24 hrs; type: ADME, organism-based; parameters: route intravenous, dose 2 mg/kg, time <=24; in short: as §3
[16] = AUC(0 to t) in Sprague-Dawley rat plasma at 30 mg/kg, po measured up to 24 hrs; type: ADME, organism-based; parameters: route oral, dose 30 mg/kg, time <=24; in short: as §4
[17] = AUC(0 to infinity) in ICR mouse plasma at 20 mg/kg, po measured up to 24 hrs; type: ADME, organism-based; parameters: route oral, dose 20 mg/kg, time <=24; in short: as §3
[18] = AUC(0 to infinity) in ICR mouse plasma at 2 mg/kg, iv measured up to 24 hrs; type: ADME, organism-based; parameters: route intravenous, dose 2 mg/kg, time <=24; in short: as §3
[19] = AUC(0 to infinity) in Sprague-Dawley rat plasma at 30 mg/kg, po measured up to 24 hrs; type: ADME, organism-based; parameters: route oral, dose 30 mg/kg, time <=24; in short: as §4
[20] = Mean residence time (0 to infinity) in ICR mouse at 20 mg/kg, po measured up to 24 hrs; type: ADME, organism-based; settings: in vivo; in short: as §3
[21] = Mean residence time (0 to infinity) in ICR mouse at 2 mg/kg, iv measured up to 24 hrs; type: ADME, organism-based; settings: in vivo; in short: as §3
[22] = Mean residence time (0 to infinity) in Sprague-Dawley rat at 30 mg/kg, po measured up to 24 hrs; type: ADME, organism-based; settings: in vivo; in short: as §4
[23] = Oral bioavailability in ICR mouse at 20 mg/kg; type: ADME, organism-based; settings: in vivo; in short: as §3
[24] = Oral bioavailability in Sprague-Dawley rat at 30 mg/kg; type: ADME, organism-based; settings: in vivo; in short: as §4

Activity ([1]; filed as agonist): 100%
pEC50 [2]: 6.19
Compound: CC(C)c1noc(C2CCN(c3ncnc(Nc4ccc(S(C)(=O)=O)cc4F)c3[N+](=O)[O-])CC2)n1

Compound: CC#CCn1c(N2CCC[C@@H](N)C2)nc2c1c(=O)n(CCCN1CCN(c3nc(-c4ccccc4)no3)CC1)c(=O)n2C
inhibition at 1 h, 10 µM (DPP8/9): 0%
pEC50 [2]: 5.85
remaining at 0.5 h [3]: 32%
remaining at 0.5 h [4]: 23.8%
remaining at 0.5 h [5]: 101%
IC50 (Vero): 46.6 µg/mL (≈ 79.4 µM)
half-life [6]: 1.06 h
half-life [7]: 1.64 h
half-life [8]: 1.11 h
Tmax [9]: 0.42 h
Tmax [10]: 1.17 h
Cmax [11]: 213 ng/mL
Cmax [12]: 850 ng/mL
Cmax [13]: 192 ng/mL
AUC(0-t) at 24 h [14]: 308 ng·h/mL
AUC(0-t) at 24 h [15]: 257 ng·h/mL
AUC(0-t) at 24 h [16]: 468 ng·h/mL
AUC(0-inf) [17]: 318 ng·h/mL
AUC(0-inf) [18]: 261 ng·h/mL
AUC(0-inf) [19]: 502 ng·h/mL
MRT inf [20]: 1.22 h
MRT inf [21]: 0.76 h
MRT inf [22]: 2.11 h
bioavailability [23]: 12.2%
bioavailability [24]: 31.8%

inhibition at 1 h, 10 µM (DPP8/9): 3.3%
Activity ([1]; filed as agonist): 49%
Compound: CC#CCn1c(N2CCC[C@@H](N)C2)nc2c1c(=O)n(CCCN1CCC(c3cc(-c4ccccc4)on3)CC1)c(=O)n2C

Activity ([1]; filed as agonist): 78%
pEC50 [2]: 5.85
Compound: CC#CCn1c(N2CCC[C@@H](N)C2)nc2c1c(=O)n(CCCN1CCN(c3ncc(F)cn3)CC1)c(=O)n2C

Compound: CC#CCn1c(N2CCC[C@@H](N)C2)nc2c1c(=O)n(CCCN1CCC(c3nc(-c4ccccc4)c[nH]3)CC1)c(=O)n2C
inhibition at 1 h, 10 µM (DPP8/9): 5.1%
Activity ([1]; filed as agonist): 65%
pEC50 [2]: 6.22
remaining at 0.5 h [3]: 69.4%
remaining at 0.5 h [4]: 21.7%
remaining at 0.5 h [5]: 84%
IC50 (Vero): 35.2 µg/mL (≈ 60.3 µM)

Activity ([1]; filed as agonist): 79%
pEC50 [2]: 5.65
Compound: CC#CCn1c(N2CCC[C@@H](N)C2)nc2c1c(=O)n(CCCN1CCN(c3ncc(OC)cn3)CC1)c(=O)n2C

Activity ([1]; filed as agonist): 90%
pEC50 [2]: 5.40
Compound: CC#CCn1c(N2CCC[C@@H](N)C2)nc2c1c(=O)n(CCCN1CCN(c3ncc(C(F)(F)F)cn3)CC1)c(=O)n2C

inhibition at 1 h, 10 µM (DPP8/9): 1.6%
Activity ([1]; filed as agonist): 81%
pEC50 [2]: 5.71
Compound: CC#CCn1c(N2CCC[C@@H](N)C2)nc2c1c(=O)n(CCCN1CCN(c3nc(-c4ccccc4)ns3)CC1)c(=O)n2C

inhibition at 1 h, 10 µM (DPP8/9): 2.2%
Activity ([1]; filed as agonist): 83%
pEC50 [2]: 5.50
Compound: CC#CCn1c(N2CCC[C@@H](N)C2)nc2c1c(=O)n(CCCN1CCC(c3nc(-c4ccccc4)cs3)CC1)c(=O)n2C

inhibition at 1 h, 10 µM (DPP8/9): 7.3%
Activity [1]: 38%
Compound: CC#CCn1c(N2CCC[C@@H](N)C2)nc2c1c(=O)n(CCCN1CCN(c3nnc(-c4ccccc4)[nH]3)CC1)c(=O)n2C

inhibition at 1 h, 10 µM (DPP8/9): 15.4%
Activity ([1]; filed as agonist): 42%
Compound: CC#CCn1c(N2CCC[C@@H](N)C2)nc2c1c(=O)n(CCCN1CCN(c3cc(C)nn3-c3ccccc3)CC1)c(=O)n2C

Compound: CC#CCn1c(N2CCC[C@@H](N)C2)nc2c1c(=O)n(CCCN1CCN(c3noc(-c4ccccc4)n3)CC1)c(=O)n2C
Activity ([1]; filed as agonist): 89%
pEC50 [2]: 5.84
remaining at 0.5 h [3]: 24.2%
remaining at 0.5 h [4]: 25%
remaining at 0.5 h [5]: 82%
IC50 (Vero): 8.7 µg/mL (≈ 14.8 µM)
